Data on 97 compounds can be found in ChEMBL document CHEMBL4513216, “Probing the Open Global Health Chemical Diversity Library for Multistage-Active Starting Points for Next-Generation Antimalarials” (ACS Infect Dis, 2020).

This data set in a line: Toxicity liver stage against HepG2, at 10uM. Details: test concentration 10 uM, cell line HepG2-A16-CD81EGFP. Type of data set: cell-based. The following applies: human, HepG2-A16-CD81EGFP cells; read-out: INHIBITION
The method in brief: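 Uninfected HepG2-A16-CD81EGFP cells, 3 × 10^3 per well, 1536-well, plated on prespotted compound at 10 μM final, parasite-free screening media added to match infected plates; puromycin 10 μM positive, DMSO 0.5% negative; run in parallel with 48 h PbLuc assay at 37 °C, 5% CO2; viability by CellTiter-Glo luminescence, normalized to controls.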

Consider `CN1CC(c2ccccc2)CC2(CCN(C(=O)c3ccccc3)CC2)C1` (configuration not stated), for which the cytotoxicity at 10 µM was -0.0342%.
Under `CNc1nc(CNC(=O)Nc2cccc(CSC)c2)cs1` stands -3.01%; under `O=C(Cc1csc(-c2ccoc2)n1)NCCC(=O)N1CCCCC1`, 9.13%; under `Cc1ccc(C(=O)Nc2ccc(N(C)C)nc2)n1C`, -9.38%.
The value for `CC(=O)Nc1ccc2nn(C(C)C)cc2c1` was -145%; that for `COCCNC(=O)Nc1ccc(C(=O)N2CCSCC2)cc1C` was -2.13%.
In the case of `O=C1CC(C(=O)Nc2nnc(-c3ccccn3)[nH]2)c2ccccc2N1` (configuration not stated), the cytotoxicity at 10 µM worked out at 7.92%.
The value for `CN1CCC(NC(=O)Nc2ccc(F)c(-n3cccc3)c2)C1=O` (configuration not stated) was -135%; that for `CS(=O)(=O)NC1CC(=O)N(c2ccccc2Cl)C1` (configuration not stated) was -0.585%; that for `COc1nccnc1N1CCN(Cc2cccc(F)c2)C(=O)C1` was 3.77%.
The value for `Cc1nn(C)c(N(C)C)c1CNCc1ccc(Cn2cccn2)cc1` was 3.73%; that for `Cc1cc(N2CCC(c3ncc[nH]3)CC2)cc(C)n1` was -1.95%; that for `N#Cc1ccc(C(=O)N2CCn3c(Cn4cccn4)cnc3C2)cc1` was 3.09%.
Consider `CS(=O)(=O)N1CCCCCC1C1CCN(Cc2nc(C3CC3)no2)CC1` (configuration not stated), for which the cytotoxicity at 10 µM was -4.09%.
Take `CC(CNC(=O)c1ccncc1F)Oc1ccc(F)cc1` (configuration not stated): the cytotoxicity at 10 µM turned out to be 0.0383%.
`Cc1nc(C2CCCN2CCc2cccs2)no1` (configuration not stated): the cytotoxicity at 10 µM was determined as 10.4%.
Under `COc1cc2nc(C)n(CC(=O)O)c(=O)c2cc1OC` stands 5.68%; under `Cc1nccn1CCN(C)c1nc(-c2ccc(Cl)cc2)nc2c1CNC2`, -29.5%; under `O=C(NCCc1ccccc1F)NCC(O)c1cccc(F)c1` (configuration not stated), -6.23%.
Turning to `CN(C)C(=O)COC[C@@]12CCC[C@@H]1CN(C1CCCC1)C2`, the cytotoxicity at 10 µM was -13.2%.
Under `Cn1nnnc1SCC1Cc2ccccc2O1` (configuration not stated) stands 14.9%; under `Cc1ccc(N2Cc3c(CN(C)C)nn(C)c3C2)nn1`, 2.47%; under `CSCCC(=O)N1CCCC1c1ccsc1` (configuration not stated), -20.3%.
Under `CN(CC1(CO)CCC1)C(=O)C1CCC(=O)N(Cc2ccc(Cl)cc2)C1` (configuration not stated) stands -11.2%.
The value for `COCC(=O)N1CCCN(c2ncnc3c2CCNCC3)CC1` was 8.93%.
`Cc1sc(-n2cnnn2)c(C(=O)NC(C)C)c1C`: the cytotoxicity at 10 µM worked out at 2.83%.
Under `Cc1noc(C)c1C(=O)N1CCCN(Cc2cscn2)CC1` stands -1.56%; under `CCCc1nnsc1C(=O)NCC1CCN(c2ncccn2)CC1`, 10.6%; under `O=C1[C@H]2CN(Cc3ccccc3)C[C@H]2CN1c1cncnc1`, -4.53%.
The value for `CS(=O)(=O)NC[C@H]1OC[C@@H]2CCN(CCc3ccccc3)C[C@@H]21` was -4.67%.
For the compound `COCC1CN(S(=O)(=O)N(C)C)Cc2ncn(CC3CC3)c21` (configuration not stated), the cytotoxicity at 10 µM was determined as 8.77%.
Under `Cc1cc(-c2cnc(N3CCC(O)CC3)nc2-c2cccnc2C)on1` stands -25.2%; under `COc1cccc([C@H]2CN(C(=O)c3nnc4n3CCCC4)C[C@@H]2N)c1`, -2.57%.
Under `COc1ccc(C)cc1CNC(=O)C1=NN(c2ccccc2)C(=O)CN1` stands 12.8%; under `O=C(C1CCCO1)N1CCc2nnc(Cn3cccc3)n2CC1` (configuration not stated), 13.9%; under `Cc1noc(C[C@@H]2COC[C@H]3CN(S(=O)(=O)C4CC4)C[C@@H]23)n1`, 8.37%.
The value for `Cc1nccn1CCC1CCCCN1C(=O)c1ccc2nonc2c1` (configuration not stated) was -6.55%; that for `Cc1nc(CNC(=O)N2CCN(c3ccc(Cl)cn3)CC2)no1` was -13.1%; that for `Cc1cccnc1NC(=O)C1(n2cnnn2)CCCCC1` was -2.43%.
On to `O=C(CSC1CCc2ccccc2NC1=O)NCc1cccs1` (configuration not stated), for which the cytotoxicity at 10 µM is -2%.
The value for `Cc1nc(CN2CC(CCCc3ccccn3)(C(=O)N(C)C)C2)co1` was 7.43%; that for `Cc1cc(N2CCC(c3nnc(CN(C)C)n3C3CC3)CC2)ccn1` was 7.57%; that for `N#Cc1ccc(C(=O)N2CCn3cc(CN4CCCCC4)nc3C2)cc1` was -84.7%.
Turning to `Cc1cnc(C(=O)N2C[C@@H](NS(C)(=O)=O)[C@@H]3OCCC[C@@H]32)cn1`, the cytotoxicity at 10 µM is -89.7%.
Consider `O=C(c1ccccc1Cl)N1CC[C@H](O)[C@@H](N2CCOCC2)CC1`, for which the cytotoxicity at 10 µM is -4.91%.
As to `NC(=O)C1(Cc2ccccc2-c2ccccc2)CCCN(CC2CC2)C1` (configuration not stated), the cytotoxicity at 10 µM was found to be 1.67%.
Turning to `N#Cc1ccc(NC2CCN(c3ncccn3)CC2)cc1Cl`, the cytotoxicity at 10 µM came to 8.8%.
Regarding `CCN1CC(CN(C)Cc2nc(-c3ccc(F)cc3)oc2C)CC1=O` (configuration not stated), the cytotoxicity at 10 µM was -2.22%.
The value for `Cn1cc(Cl)cc1C(=O)N1CCN(Cc2ccsc2)CC1` was -2.86%; that for `CCN(CC)Cc1nc2c(o1)CN(S(=O)(=O)c1cccs1)C2` was -117%; that for `CC(C)n1[nH]c(=O)c2c1NC(=O)CC2c1cccc(Br)c1` (configuration not stated) was 5.28%.
Take `CN1C[C@@H](n2cnc(-c3ccccc3)c2-c2ncc[nH]2)C[C@H]1C(=O)O`: the cytotoxicity at 10 µM is -4.75%.
For `CN(C)C1COC2(CCN(Cc3ccncc3)CC2)C1` (configuration not stated), the cytotoxicity at 10 µM was -69.2%.
The value for `Cc1cc(C(=O)NCc2ccnc(N3CCN(C)CC3)c2)sc1C` was -11.7%; that for `Cc1ccc(C)c(C(=O)N2CCOC(CCN(C)C)C2)c1` (configuration not stated) was -0.63%.
The value for `C1CCc2nnc(CNc3nc(C4CC4)nc4c3CCNCC4)n2CC1` was -7.39%; that for `COCCc1noc(CN2CCOC(CN(C)C)C2)n1` (configuration not stated) was -1.04%.
Under `CS(=O)(=O)c1cccc(C(=O)NCCCN2CCc3ccccc3C2)c1` stands -12.1%; under `CC(C)n1ncc2c1NC(=O)CSC2C(F)(F)F` (configuration not stated), -11.1%.
For `COCCC1(CNC(=O)Nc2ccc(-n3cccn3)cc2)CCC1`, the cytotoxicity at 10 µM is -2.75%.
For the compound `CC(C)n1nc2c(cc1=O)CN(CC(=O)N(C)c1nccs1)CC2`, the cytotoxicity at 10 µM was -9.94%.
`OCCOCCNCC1(c2ccc(F)cc2)CCOC1` (configuration not stated): the cytotoxicity at 10 µM was -147%.
On to `CNC(=O)c1cc(NC(=O)NC(C)CCc2cccn2C)ccc1F` (configuration not stated), for which the cytotoxicity at 10 µM was -2.01%.
The value for `Cn1cc(C[C@H]2[C@H](O)CCN2Cc2ccncc2)cn1` was -78.5%; that for `COc1ccc(CN2C[C@@H](N(C)Cc3ccco3)[C@H]3OCCC[C@H]32)cc1` was 1.18%; that for `CCn1cc(-c2cc(C(=O)N3CCOCC3)c3cc(Cl)ccc3n2)cn1` was -1.53%.
For `CCN1CCN(c2ccccc2NC(=O)N(C)C2CCSC2)CC1` (configuration not stated), the cytotoxicity at 10 µM is -56.7%.
On to `CC(C)S(=O)(=O)NC(=O)CC(c1ccccc1)C(F)(F)F` (configuration not stated), for which the cytotoxicity at 10 µM is -43.9%.
The value for `N#Cc1ccc(OCC(O)CN2CCC(Cn3cccn3)CC2)cc1` (configuration not stated) was -0.775%; that for `Cc1nc(C)n(C2CCCN(C(=O)c3sccc3C3CC3)C2)n1` (configuration not stated) was -9.68%; that for `CC(=O)N1CCCC(c2nc(-c3ccccc3)c[nH]2)C1` (configuration not stated) was 6.48%.
Under `CN(C)c1ncc(NC(=O)N2CCC(CN3CCCC3)C2)cn1` (configuration not stated) stands 3.88%; under `Cc1cccc(CN2CCCn3c(nnc3CN3CCCC3=O)C2)n1`, 2.14%.
For `COC(=O)CN(C(=O)c1cc(C(C)C)no1)c1cccc(F)c1`, the cytotoxicity at 10 µM stood at 11.3%.
As to `COC(=O)c1ccc(Cn2cnc(C#N)n2)cc1`, the cytotoxicity at 10 µM was -4.74%.
Turning to `Cc1cc(NC(=O)C(C#N)Cc2cnn(C)c2C)no1` (configuration not stated), the cytotoxicity at 10 µM was found to be 4.58%.
With `Cc1cc(C)n(CC2CN(CC(=O)NC(C3CC3)C3CC3)CCO2)n1` (configuration not stated), the cytotoxicity at 10 µM is -0.544%.
The value for `CCN1CCN(c2ncc3c(=O)n(Cc4ccco4)ccc3n2)CC1` was -15.9%; that for `Cc1nc(C)c(C(=O)N2Cc3ccccc3OCC2Cn2ccnc2)s1` (configuration not stated) was 9.21%.
Under `CCCn1ncc(CN2C[C@@H]3CCCN3C[C@H]2CCSC)c1C` stands -11.2%; under `CCn1cc(CN2C[C@@H]3CCCN3C[C@H]2CCSC)cn1`, -25.4%.
Under `CCN(Cc1ccc2c(c1)OCO2)C(=O)c1ccc(=O)n(C)c1` stands 15.9%; under `O=C(NCCCSC1CCCCC1)C1NCCc2[nH]cnc21` (configuration not stated), -0.283%.
With `Cc1nc2c(c(N3CC=CC3)n1)CCN(c1ncccc1C(N)=O)CC2`, the cytotoxicity at 10 µM is -10.2%.
In the case of `Cc1csc(NC(=O)CN2CCCC(Cn3nc(C)nc3C)C2)n1` (configuration not stated), the cytotoxicity at 10 µM was -3.95%.
Take `Cc1nc(CN2CCCC(NCCOc3ccccc3)C2)no1` (configuration not stated): the cytotoxicity at 10 µM is -7.98%.
As to `O=C(c1cocn1)N1C[C@H]2CCC[C@@]2(COCc2cccnc2)C1`, the cytotoxicity at 10 µM is 7.35%.
Under `O=C(CSc1nccc(-c2ccc3c(c2)OCO3)n1)N1CCOCC1` stands -8.3%; under `Cc1cccc(-c2nc(C)nn2CC(=O)NCC(C)C)c1`, -27.9%.
For `COCCN(C)Cc1ccc(OC)c(OC(F)F)c1`, the cytotoxicity at 10 µM was -5.5%.
As for `CO[C@@H]1CN(c2ccccc2)S(=O)(=O)[C@@]12CCN(C(=O)N(C)C)C2`, the cytotoxicity at 10 µM worked out at 10.1%.
As for `Cc1nc(SCC(=O)Nc2ccc(C(N)=O)cc2)c(C#N)c(C)c1C`, the cytotoxicity at 10 µM was -5.28%.
The value for `CN1CCC(N2CCN(C(C(=O)O)c3cccc4c3OCC4)CC2)CC1` (configuration not stated) was 11%; that for `CN(C)C(=O)NC1COC2(CCN(Cc3ccccc3)CC2)C1` (configuration not stated) was 4.14%; that for `CC(C)c1cc(CSCCC(=O)O)no1` was -7.52%.
The value for `O=C1CCCN1CCCN1CCCC1Cn1cccn1` (configuration not stated) was -1.82%; that for `O=C(O)c1ccnc(SCC(=O)c2ccccc2)c1` was -3.78%.
